In ChEMBL document CHEMBL4602702, “Red-Emitting Dibenzodiazepinone Derivatives as Fluorescent Dualsteric Probes for the Muscarinic Acetylcholine M2 Receptor” (J Med Chem, 2020):
The source made the active and inactive calls. No cut-off for these calls is given here.

Key:
[1] = target: T1, Muscarinic acetylcholine receptor M2 (Homo sapiens, UniProt P08172); experiment: Binding affinity to human muscarinic M2 receptor expressed in CHO-K9 cells incubated in dark measured after 60 mins by Hoechst H33342 dye based confocal plate reader assay; format: cell-based
T1 sequence (P08172 whole entry): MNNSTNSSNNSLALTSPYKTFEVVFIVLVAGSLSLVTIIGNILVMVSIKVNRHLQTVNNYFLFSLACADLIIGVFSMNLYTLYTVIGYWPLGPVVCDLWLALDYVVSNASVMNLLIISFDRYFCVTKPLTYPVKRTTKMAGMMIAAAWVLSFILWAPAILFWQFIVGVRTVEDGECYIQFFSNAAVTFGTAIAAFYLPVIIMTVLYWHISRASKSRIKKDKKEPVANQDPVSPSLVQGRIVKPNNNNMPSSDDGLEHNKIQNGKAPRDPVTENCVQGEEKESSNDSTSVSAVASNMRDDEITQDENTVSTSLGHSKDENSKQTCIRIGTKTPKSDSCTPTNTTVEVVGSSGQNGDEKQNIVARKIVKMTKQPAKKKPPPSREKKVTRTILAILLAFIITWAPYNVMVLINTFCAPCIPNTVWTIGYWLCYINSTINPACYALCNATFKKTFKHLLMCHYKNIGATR
Method in brief: (§1)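 Live CHO-hMxR cells (M1 or M2) incubated with fluorescent ligand at 22 °C in the dark for 1 h, washed, then imaged at once by high-content confocal plate reader.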

[2] = target: T2, Muscarinic acetylcholine receptor M4 (Homo sapiens, UniProt P08173); experiment: Displacement of [3H]-NMS from human muscarinic M4 receptor stably expressed in CHO-K9 cells by radioligand competitive binding assay; format: cell-based
T2 sequence (P08173 whole entry): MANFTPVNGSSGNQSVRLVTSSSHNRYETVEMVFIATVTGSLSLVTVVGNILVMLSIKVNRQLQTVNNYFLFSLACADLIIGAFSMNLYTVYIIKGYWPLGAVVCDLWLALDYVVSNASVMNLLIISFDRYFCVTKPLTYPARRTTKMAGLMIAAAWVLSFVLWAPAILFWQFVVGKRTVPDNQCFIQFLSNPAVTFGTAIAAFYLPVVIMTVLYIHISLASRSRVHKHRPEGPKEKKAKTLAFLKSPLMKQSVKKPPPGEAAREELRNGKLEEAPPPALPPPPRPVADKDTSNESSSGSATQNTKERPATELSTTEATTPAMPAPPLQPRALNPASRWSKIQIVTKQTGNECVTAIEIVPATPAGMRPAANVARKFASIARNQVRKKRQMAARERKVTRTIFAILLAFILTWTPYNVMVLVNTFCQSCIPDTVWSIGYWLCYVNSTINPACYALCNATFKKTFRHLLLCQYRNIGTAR
Method in brief: (§2)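 Equilibrium competition binding at live CHO-hMxR cells with [3H]NMS at M1 0.2, M2 0.2, M3 0.2, M4 0.1, M5 0.3 nM. […] Four-parameter logistic fit converted to pKi; at least three experiments in triplicate (some two).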

[3] = target: T1, Muscarinic acetylcholine receptor M2; experiment: Binding affinity to human muscarinic M2 receptor expressed in […] cells at 22 +/- 1 degree C preincubated for 110 mins followed by atropine addition by flow cytometric saturation binding study; format: cell-based
[4] = target: T3, Muscarinic acetylcholine receptor M2 (Homo sapiens) (UniProt P08172); experiment: Binding affinity to human muscarinic M2 receptor expressed in CHO-K9 cells assessed as increase in intracellular fluorescence intensity at 30 nM incubated for 45 mins by confocal microscopy
T3 sequence (whole entry): T1 sequence (P08172 whole entry)

[5] = target: T3, Muscarinic acetylcholine receptor M2 (Homo sapiens); experiment: Binding affinity to human muscarinic M2 receptor expressed in CHO-K9 cells assessed as observed association rate constant at 22 +/- 1 degree C incubated under shaking condition in dark for 1 to 300 mins by flow cytometric saturation binding study; format: cell-based
[6] = target: T3, Muscarinic acetylcholine receptor M2 (Homo sapiens); experiment: Binding affinity to human muscarinic M2 receptor expressed in […] cells assessed as unspecific binding at Kd incubated in dark at 22 degree C for 2 hrs in presence of atropine by FACSCalibur flow cytometric saturation binding study relative to control; format: cell-based
[7] = target: T3, Muscarinic acetylcholine receptor M2 (Homo sapiens); experiment: Binding affinity to human muscarinic M2 receptor expressed in CHO-K9 cells assessed as dissociation rate constant at 22 +/- 1 degree C preincubated for 110 mins followed by atropine addition by flow cytometric saturation binding study; format: cell-based
Method in brief: (§3)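 Dissociation followed by flow cytometry at 22 °C over 9 h. koff from three-parameter incomplete monophasic decline fit; three or four experiments in duplicate.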

[8] = target: T4, Muscarinic acetylcholine receptor M1 (Homo sapiens, UniProt P11229); experiment: Binding affinity to human muscarinic M1 receptor expressed in CHO-K9 cells incubated in dark measured after 60 mins by Hoechst H33342 dye based confocal plate reader assay; format: cell-based; method in brief: as §1
T4 sequence (P11229 whole entry): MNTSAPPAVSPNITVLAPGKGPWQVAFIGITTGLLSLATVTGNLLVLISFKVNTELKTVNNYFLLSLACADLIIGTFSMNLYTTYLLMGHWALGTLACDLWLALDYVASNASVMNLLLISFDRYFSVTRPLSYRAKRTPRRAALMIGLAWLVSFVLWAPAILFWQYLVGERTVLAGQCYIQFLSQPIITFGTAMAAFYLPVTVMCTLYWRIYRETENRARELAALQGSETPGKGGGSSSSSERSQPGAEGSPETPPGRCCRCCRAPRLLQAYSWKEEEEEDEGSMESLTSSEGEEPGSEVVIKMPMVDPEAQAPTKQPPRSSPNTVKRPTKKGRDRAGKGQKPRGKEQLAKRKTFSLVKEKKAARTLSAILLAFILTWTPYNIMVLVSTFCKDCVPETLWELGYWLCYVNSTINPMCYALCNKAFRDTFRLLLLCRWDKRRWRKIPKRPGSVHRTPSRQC

[9] = target: T4, Muscarinic acetylcholine receptor M1; experiment: Displacement of [3H]-NMS from human muscarinic M1 receptor stably expressed in CHO-K9 cells by radioligand competitive binding assay; format: cell-based; method in brief: as §2
[10] = target: T3, Muscarinic acetylcholine receptor M2 (Homo sapiens); experiment: Binding affinity to human muscarinic M2 receptor expressed in CHO-K9 cells assessed as dissociation rate constant at 22 +/- 1 degree C preincubated for 180 mins followed by atropine addition by flow cytometric saturation binding study; format: cell-based; method in brief: as §3
[11] = target: T2, Muscarinic acetylcholine receptor M4; experiment: Binding affinity to human muscarinic M4 receptor expressed in […] cells incubated in dark at 22 degree C for 2 hrs by FACSCalibur flow cytometric saturation binding study; format: cell-based
[12] = target: T4, Muscarinic acetylcholine receptor M1; experiment: Binding affinity to human muscarinic M1 receptor expressed in CHO-K9 cells incubated in dark at 22 degree C for 2 hrs by FACSCalibur flow cytometric saturation binding study; format: cell-based
[13] = target: T1, Muscarinic acetylcholine receptor M2; experiment: Binding affinity to human muscarinic M2 receptor expressed in […] cells at 22 +/- 1 degree C preincubated for 180 mins followed by atropine addition by flow cytometric kinetic binding study
[14] = target: T3, Muscarinic acetylcholine receptor M2 (Homo sapiens); experiment: Binding affinity to human muscarinic M2 receptor expressed in CHO-K9 cells assessed as dissociation rate constant at 22 +/- 1 degree C preincubated for 120 mins followed by atropine addition by flow cytometric saturation binding study; format: cell-based; method in brief: as §3
[15] = target: T1, Muscarinic acetylcholine receptor M2; experiment: Binding affinity to human muscarinic M2 receptor expressed in […] cells at 22 +/- 1 degree C preincubated for 120 mins followed by atropine addition by flow cytometric saturation binding study; format: cell-based

| Compound | Kd ([1]; read-out: Kd) [nM] | Kd ([1]; read-out: pKd (converted)) [nM] | Ki [2] [nM] | Kd [3] [nM] | Activity [4] | K [5] [min⁻¹] | Activity [6] [%] | K [7] [min⁻¹] | Kd [8] [nM] | Ki [9] [nM] | K [10] [min⁻¹] | Kd [11] [nM] | Kd [12] [nM] | Kd [13] [nM] | K [14] [min⁻¹] | Kd [15] [nM] |
| --- | --- | --- | --- | --- | --- | --- | --- | --- | --- | --- | --- | --- | --- | --- | --- | --- |
| CC1(C)C(/C=C/C=C/C=C2/N(CCCCCC(=O)NCc3cc(C(=O)NCCNC(=O)CCc4cn(CCCCC5CCN(CC(=O)N6c7ccccc7NC(=O)c7ccccc76)CC5)cn4)cc(C(=O)NCCNC(=O)CCc4cn(CCCCC5CCN(CC(=O)N6c7ccccc7NC(=O)c7ccccc76)CC5)cn4)c3)c3ccc(S(=O)(=O)O)cc3C2(C)C)=[N+](CCCCS(=O)(=O)[O-])c2ccccc21.O=C(O)C(F)(F)F.O=C(O)C(F)(F)F.O=C(O)C(F)(F)F | 2.9 | 5.62 | 2.88 | 1.4 | Active | 0.024 | < 5 | 0.0031 | 10 | 2.29 | – | – | – | – | – | – |
| CC1(C)C(/C=C/C=C/C=C2/N(CCCCCC(=O)NCCN3CCN(CCCCC4CCN(CC(=O)N5c6ccccc6NC(=O)c6ccccc65)CC4)CC3)c3ccc(S(=O)(=O)O)cc3C2(C)C)=[N+](CCCCS(=O)(=O)[O-])c2ccccc21.O=C(O)C(F)(F)F.O=C(O)C(F)(F)F | 5.3 | 4.68 | 2.14 | – | Active | 0.014 | 10 | – | – | 2.88 | 0.0045 | 9.55 | 6.46 | 0.48 | – | – |
| CC1(C)C(/C=C/C=C/C=C2/N(CCCCCC(=O)NCCNC(=O)CCc3cn(CCCCC4CCN(CC(=O)N5c6ccccc6NC(=O)c6ccccc65)CC4)cn3)c3ccc(S(=O)(=O)O)cc3C2(C)C)=[N+](CCCCS(=O)(=O)[O-])c2ccccc21.O=C(O)C(F)(F)F | 12.6 | 11.5 | 4.47 | – | Active | 0.026 | 10 | – | 26.3 | 5.25 | – | – | – | – | 0.0069 | 1.9 |
